Rows were chosen to be rich in hits. Some 1.2% of all compounds tested hit in one or more screens of this group.
CAL PDZ FP-1: untagged CAL PDZ binding inhibitors, primary screen, biochemical, fluorescence polarization, HTS | Golgi-associated PDZ and coiled-coil motif-containing protein (Homo sapiens), Q9HD26 | purified CAL PDZ, TMR-peptide fluorescence polarization, 1 h | inhibition, % at 24.9 µM | 0.92% of 300,000 active | AID 602252, 2012;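 active = mean inhibition of at least 30% with at least half of replicates also reaching 30%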;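 also: 0% = DMSO neutral control and 100% = excess unlabeled competitor peptide PRC23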
CAL PDZ FP-2: CAL PDZ peptide-binding inhibitors, primary screen, biochemical, fluorescence polarization, Cer-tagged CAL PDZ, HTS. inhibition, % at 20 µM. purified CAL PDZ, TMR-peptide fluorescence polarization, 1 h. Golgi-associated PDZ and coiled-coil motif-containing protein (Homo sapiens), Q9HD26. 0.02% of 330,000 active;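 active = highest replicate inhibition of at least 40%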;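 also: plate controls were DMSO neutral control wells for no effect and unlabeled competitor peptide control wells for full effect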
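System: tagged CAL PDZ domain. Schedule: 1 h room-temperature incubation prior to read. Signal: fluorescence polarization (mP). Measure: percent inhibition from loss of millipolarization.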
ARNT-TACC3 inh: disruptors of ARNT/TACC3 protein interaction, primary screen, biochemical, AlphaScreen, single concentration; AlphaScreen His-ARNT PAS-B/GST-TACC3 binding, luminescence; TACC3 fragment carries E629A point mutation; 0.66% of 390,000 active; Transforming acidic coiled-coil-containing protein 3 (Homo sapiens), Q9Y6A5; AID 623870, 2012; inhibition, % at 9.99 µM;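 active = mean inhibition of replicates at least 50% and at least half of replicates each reaching 50%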;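 also: 0% = complete ARNT plus TACC3 wells and 100% = ARNT alone without TACC3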
* hit, by the source's call; x = not tested or not shown.

SMILES | CAL PDZ FP-1 | CAL PDZ FP-2 | ARNT-TACC3 inh
CCOC(=O)CC(=O)Nc1ncnc2c1C(c1ccccc1)c1c(ccc3ccccc13)O2 (stereo not drawn) | 1 | 7 | 1
Cc1ccc(-c2cc(C(=O)Nc3ccc4c(c3)OCCO4)c3ccccc3n2)cc1 | -2 | 0 | -12
C[C@@H]1CN([C@H](C)CO)C(=O)c2cc(C3=CCCC3)cnc2O[C@@H]1CN(C)C(=O)C1CCOCC1 | x | x | 4
O=C(CSc1cccc2cccnc12)Nc1cccc(S(=O)(=O)N2CCOCC2)c1 | x | -2 | 26*
C[C@H](CO)N1C[C@H](C)[C@H](CN(C)Cc2ccc(C(=O)O)cc2)OCCCC[C@H](C)Oc2ccc(NC(=O)Nc3ccc(F)cc3)cc2C1=O | x | x | -5
COc1ccc(NC(C)=O)cc1NC(=O)CSc1nnc(-c2ccccn2)n1C | -2 | x | 19
C[C@@H]1CCCCO[C@@H](CN(C)CC2CC2)[C@H](C)CN([C@@H](C)CO)C(=O)c2cc(NS(=O)(=O)c3ccc(F)cc3)ccc2O1 | x | x | -7
O=C(CCN1C(=O)/C(=C/c2ccccc2F)SC1=S)Nc1cccnc1 | -4 | 0 | 0
C[C@@H]1CN([C@H](C)CO)C(=O)Cc2cc(NC(=O)Cc3ccccc3)ccc2O[C@@H]1CN(C)C | x | x | -11
CCCN1CCN(S(=O)(=O)c2ccc3c(c2)NC(=O)C(C)S3)CC1 (stereo not drawn) | -3 | -2 | 7
C[C@@H]1CN([C@@H](C)CO)C(=O)c2cc(NS(=O)(=O)c3ccccc3)ccc2O[C@H]1CN(C)Cc1ccncc1 | x | x | -5
C[C@@H]1CN([C@@H](C)CO)C(=O)c2cc(-c3ccc(F)cc3)cnc2O[C@H]1CN(C)C(=O)CN(C)C | x | x | 1
COc1ccc(Nc2nc(-c3c(C)nc4ncccn34)cs2)cc1 | -1 | 4 | 46*
O=C(C[C@H]1C[C@H]2c3cc(NC(=O)C4CCC4)ccc3O[C@H]2[C@H](CO)O1)NCCc1ccccc1 | x | x | -1
CCc1cccc2c(N=O)c(O)[nH]c12 | 1 | -1 | 15
N#C/C(=C/c1cn[nH]c1-c1cccc(Br)c1)C(=O)O | 1 | -1 | -4
O=C(Nc1ccc(Nc2ccccc2)cc1)c1ccc(Cl)cc1 | x | 0 | -1
COc1ccc(-c2cc3c(c(-c4ccc(Oc5ccccc5)cc4)n2)[Si](C(C)C)(C(C)C)OC3)cn1 | x | x | 3
COc1ccc(CNS(=O)(=O)c2c(C(=O)N3CCCCC3)c(C)n(C)c2C)cc1 | 4 | -2 | -5
CC(=O)NC(=S)NNC(=O)CCc1ccccc1 | -1 | -2 | 34
CCN1CCN(C(=O)c2cc(=O)c3cc(C)ccc3o2)CC1 | 44* | -1 | x
COc1cc(OC)cc(C(=O)Nc2nnc(-c3cccnc3)o2)c1 | -3 | -3 | 62*
C[C@@H]1CN([C@H](C)CO)C(=O)c2cccc(NC(=O)Nc3ccccc3)c2O[C@H]1CN(C)Cc1ccc2c(c1)OCO2 | x | x | -3
CO[C@H]1CN(C)C(=O)c2cc(NC(=O)C3CC3)ccc2OC[C@H](C)NC[C@@H]1C | x | x | 39
Cc1cc(=O)n(C)c2ccccc12 | -2 | 0 | x
SMILES | CAL PDZ FP-1 | CAL PDZ FP-2 | ARNT-TACC3 inh
O=C(C[C@H]1C=C[C@H](NC(=O)c2ccncc2)[C@H](CO)O1)NCCc1ccncc1 | x | x | 0
C[C@@H]1CN([C@H](C)CO)S(=O)(=O)c2ccc(C3=CCCCC3)cc2O[C@H]1CN(C)C(=O)C1CCCCC1 | x | x | 7
COCCn1c(SCc2ccccc2F)nc2ccccc2c1=O | 1 | -1 | -8
COc1ccc(-c2csc(NC(=O)c3ccccc3NS(=O)(=O)c3ccc(F)c(F)c3)n2)cc1 | 42* | 0 | 2
C[c-]1[c-](C)[c-](C)[c-](C)[c-]1C.[Fe].c1cc2nccc(N3CCCC3)[c-]2c1 (stereo not drawn) | 3 | 0 | 62*
COc1ccc(S(=O)(=O)N(C)C[C@H]2Oc3ccc(NS(C)(=O)=O)cc3CC(=O)N([C@@H](C)CO)C[C@H]2C)cc1 | x | x | 2
CCN(C(=O)COc1ccccc1C(=O)NCc1ccccc1)C1CCS(=O)(=O)C1 (stereo not drawn) | 5 | 1 | -4
COc1ccc(NC(=O)N[C@H]2CC[C@@H](CCNC(=O)c3ccccc3F)O[C@@H]2CO)cc1 | x | x | -9
CCc1ccc(S(=O)(=O)NC2CCCCNC2=O)cc1 (stereo not drawn) | 3 | 0 | x
CCCC(=O)Nc1cc(C(F)(F)F)ccc1N1CCOCC1 | 35* | 1 | -3
COc1ccc(S(=O)(=O)N(C)C[C@@H]2OCCCC[C@@H](C)Oc3ccc(NC(=O)NC4CCCCC4)cc3C(=O)N([C@H](C)CO)C[C@H]2C)cc1 | x | x | 20
C=CCN=c1scc(-c2ccc(F)cc2)n1/N=C/c1ccccn1 | -2 | -2 | 31
CCCNC(=O)Nc1ccc2c(c1)OC[C@H](C)N(C(=O)C1CCOCC1)C[C@@H](C)[C@@H](OC)CN(C)C2=O | x | x | -2
O=C(O)COc1ccccc1/C=C1\SC(=S)N(NC(=O)c2ccccc2O)C1=O | -3 | -1 | 51*
COc1ccccc1NS(=O)(=O)c1cc(NC(=O)Cc2n[nH]c(=O)c3ccccc23)ccc1Cl | -8 | -3 | 8
CCCCc1ccc(S(=O)(=O)Nc2nnc(C)s2)cc1 | 52* | -5 | -3
Cc1ccc2c(c1)C(c1ccccc1)N(C(=O)c1ccccc1[N+](=O)[O-])CC(=O)N2 (stereo not drawn) | 71* | 0 | -2
COc1ccc(CN2C(=O)c3cccnc3C2=O)cc1S(=O)(=O)NC1CCCCC1 | -4 | -3 | 38
Cc1ccc(-c2n[nH]c(=S)n2/N=C/c2ccc(C)o2)cc1 | 3 | 0 | -2
C[C@H]1CN([C@@H](C)CO)S(=O)(=O)c2ccc(C3=CCCCC3)cc2O[C@H]1CN(C)C(=O)Cc1ccccc1 | x | x | 6
COc1ccc(O)c(/C=N/NC(=S)Nc2cccnc2)c1 | -5 | 0 | 67*
CCC(=O)N1C[C@@H](C)[C@@H](OC)CN(C)C(=O)c2cc(NC(=O)COC)ccc2OC[C@@H]1C | x | x | -2
Cc1ccc(S(=O)(=O)Nc2cccc3c2O[C@H](CN(C)C(=O)Nc2ccc4c(c2)OCO4)[C@@H](C)CN([C@H](C)CO)C3=O)cc1 | x | x | 2
Cc1cc(C)cc(NC(=O)C2CCN(C(=O)[C@@H]3Cc4ccccc4CN3)CC2)c1 | 42* | -1 | 4
COc1ccc(C(CC(=O)O)NC(=O)c2ccccc2[N+](=O)[O-])cc1 (stereo not drawn) | 31* | 0 | x

Screening data deposited in PubChem by Broad Institute.
